Data on two molecules can be found in ChEMBL document CHEMBL2029228, “Antimalarial activity of 9a-N substituted 15-membered azalides with improved in vitro and in vivo activity over azithromycin” (J Med Chem, 2012).

Activity calls are given as the source filed them. No cut-off for these calls is given here.

The subject of data set [1] is Plasmodium berghei. As to the kind of experiment: Antimalarial activity against Plasmodium berghei KBG173 infected in mouse assessed as decrease in parasitemia at 20 mg/kg, iv BID administered on day 3, 4 and 5 post infection measured on day 31 relative to control. Format: functional, organism-based. Also noted: dose 20 mg/kg. Put shortly:
(§1)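 Male mice (24–30 g) inoculated intraperitoneally with 5 × 10⁶ P. berghei KBG-173-infected erythrocytes; parasitemia about 1.0–3.7% by day 3. Dosing twice daily on days 3–5 postinfection. Blood smears negative on day 31 counted as cured, scored as cured/total mice (5 per dose). Mice losing ≥20% body weight sacrificed.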

The test system of data set [2] is Plasmodium berghei. As to the kind of experiment: Antimalarial activity against Plasmodium berghei KBG173 infected in mouse assessed as decrease in parasitemia at 20 mg/kg, ip BID administered on day 3, 4 and 5 post infection measured on day 31 relative to control. Format: functional, organism-based. Also noted: dose 20 mg/kg. In outline: as §1
Data set [3] concerns Plasmodium berghei. As to the kind of experiment: Antimalarial activity against Plasmodium berghei KBG173 infected in mouse assessed as cured mouse at 5 mg/kg, iv BID administered on day 3, 4 and 5 post infection measured up to day 31. Set-up: dose 5 mg/kg. Format: functional, organism-based. Put shortly:
as §1

The subject of data set [4] is Plasmodium berghei. The data set can be described thus: Antimalarial activity against Plasmodium berghei KBG173 infected in mouse assessed as decrease in parasitemia at 10 mg/kg, ip BID administered on day 3, 4 and 5 post infection measured on day 31 relative to control. Format: functional, organism-based. Set-up: dose 10 mg/kg. In outline: as §1
The test system of data set [5] is Plasmodium berghei. As to the kind of experiment: Antimalarial activity against Plasmodium berghei KBG173 infected in mouse assessed as decrease in parasitemia at 15 mg/kg, iv BID administered on day 3, 4 and 5 post infection measured on day 31 relative to control. Format: functional, organism-based. Also noted: dose 15 mg/kg. In outline:
as §1

Data set [6] relates to Plasmodium berghei. The data set can be described thus: Antimalarial activity against Plasmodium berghei KBG173 infected in mouse assessed as decrease in parasitemia at 10 mg/kg, iv BID administered on day 3, 4 and 5 post infection measured on day 31 relative to control. Format: functional, organism-based. Set-up: dose 10 mg/kg. In outline:
as §1

For data set [7], the system named is Mus musculus. The data set can be described thus: Unbound clearance in CD1 mouse at 5 mg/kg, iv. Format: ADME, organism-based. Set-up: dose 5 mg/kg, route intravenous. The settings on record: in vivo. In outline:
(§2)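 Fraction unbound measured in mouse plasma by ultrafiltration at 1 μg/mL. Unbound clearance = blood clearance/fu, assuming blood/plasma ratio of 1. Blood clearance comes from male CD-1 mice dosed IV at 5 mg/kg, with tail-vein sampling up to 24 h and LC-MS/MS analysis.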

Data set [8] is described as follows: Volume of distribution at steady state in CD1 mouse at 5 mg/kg, iv. The settings on record: in vivo, read-out: Vdss. Set-up: dose 5 mg/kg, route intravenous. Format: ADME, organism-based. In outline: (§3)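 Male CD-1 mice (N = 3 per route) dosed IV at 5 mg/kg or orally at 25 mg/kg while fasted, mostly in saline (2.5 mg/mL). Tail-vein blood taken up to 24 h, cardiac puncture at 30 h. Samples hemolyzed, protein-precipitated with acetonitrile plus internal standard, analysed by positive ESI LC-MS/MS.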

The nature of data set [9]: Oral bioavailability in CD1 mouse at 25 mg/kg. Format: ADME, organism-based. Particulars: in vivo. Put shortly: as §3
Data set [10] concerns Plasmodium berghei. As to the kind of experiment: Antimalarial activity against Plasmodium berghei KBG173 infected in mouse assessed as mouse survival time at 5 mg/kg, iv BID administered on day 3, 4 and 5 post infection. Format: functional. Put shortly:
(§4)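 Male mice (24−30 g) inoculated intraperitoneally with 5 × 10⁶ P. berghei KBG-173-infected erythrocytes; parasitemia 1.0–3.7% by day 3. IV dosing twice daily on days 3, 4 and 5 post-infection. Read-out is the survival time of the last animal alive. Mice blood-smear negative on day 31 counted as cured; mice losing ≥20% body weight sacrificed.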

In data set [11] the test system is Plasmodium berghei. As to the kind of experiment: Antimalarial activity against Plasmodium berghei KBG173 infected in mouse assessed as mouse survival time at 15 mg/kg, iv BID administered on day 3, 4 and 5 post infection. Format: functional. Put shortly:
as §4

Data set [12] concerns Mus musculus. As to the kind of experiment: Half life in CD1 mouse at 5 mg/kg, iv. Also noted: dose 5 mg/kg, route intravenous. Format: ADME, organism-based. The settings on record: mouse, in vivo. Put shortly: as §3
The test system of another data set is HepG2. As to the kind of experiment: Cytotoxicity against human HepG2 cells after 24 hrs by MTS assay. Format: cell-based. Particulars: HepG2, 24 h. In outline:
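HepG2 cells kept in RPMI 1640 with 10% FBS plus antibiotics at 37 °C, 5% CO₂. 50 000 cells per well exposed to 10 two-fold serial dilutions for 24 h. MTS reagent then added for 2 h more, absorbance read at 490 nm, IC50 derived.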
For orientation: Tetrazolium dyes change colour on reduction, which living cells bring about.

Data set [13] can be described thus: Fraction unbound in CD1 mouse plasma at 5 mg/kg, iv. Format: ADME, organism-based. Set-up: dose 5 mg/kg, route intravenous. Put shortly:
as §2

A short description of data set [14]: Clearance at steady state in CD1 mouse at 5 mg/kg, iv. Format: ADME, organism-based. Also noted: dose 5 mg/kg, route intravenous. Particulars: in vivo, read-out: CLss. In outline:
as §3

For data set [15], the system named is Plasmodium berghei. As to the kind of experiment: Antimalarial activity against Plasmodium berghei KBG173 infected in mouse assessed as cured mouse at 15 mg/kg, iv BID administered on day 3, 4 and 5 post infection measured up to day 31. Format: functional, organism-based. Set-up: dose 15 mg/kg. Put shortly:
as §1

In the case of `CC[C@H]1OC(=O)[C@H](C)[C@@H](O[C@H]2C[C@@](C)(OC)[C@@H](O)[C@H](C)O2)[C@H](C)[C@@H](O[C@@H]2O[C@H](C)C[C@H](N(C)C)[C@H]2O)[C@](C)(O)C[C@@H](C)CN(CCCNc2ccnc3cc(Cl)ccc23)[C@H](C)[C@@H](O)[C@]1(C)O`, the outcome in the data set on Plasmodium berghei [1], in the data set on Plasmodium berghei [2] and with Plasmodium berghei [5] was Active. For the same molecule, the result in the data set on Plasmodium berghei [3] and with Plasmodium berghei [4] was inactive.

The term bioavailability denotes the share of a dose that reaches the circulation, judged against a reference dose that is usually intravenous. As usually defined, the IC50 is the midpoint of a concentration-inhibition curve. A lower IC50 goes with higher potency. Broadly, the fraction unbound is the share of the substance not bound to proteins or other matrix. The low end stands for little free substance, the high end for much free substance. `CC[C@H]1OC(=O)[C@H](C)[C@@H](O[C@H]2C[C@@](C)(OC)[C@@H](O)[C@H](C)O2)[C@H](C)[C@@H](O[C@@H]2O[C@H](C)C[C@H](N(C)C)[C@H]2O)[C@](C)(O)C[C@@H](C)CN(C)[C@H](C)[C@@H](O)[C@]1(C)O` [AZITHROMYCIN]: the outcome with Plasmodium berghei [6], with Plasmodium berghei [3] and in the data set with Plasmodium berghei [15] was inactive. Moreover, the CL free in the data set on Mus musculus [7] was determined as 23.2 mL/min/kg. Further, the Vd in data set [8] was found to be 8.8 L/kg. Besides, the bioavailability in [9] stood at 72%. Moreover, the Survival in the data set on Plasmodium berghei [10] was found to be 17 days; with Plasmodium berghei [11], 19 days. The same molecule yielded a t1/2 in the data set on Mus musculus [12] of 8.3 h. The IC50 in the data set on HepG2 was > 50 µM. In data set [13], this molecule showed a fraction unbound of 0.69. Further, in data set [14], the clearance was 16 mL/min/kg.
